The target of test [1] is T1, Heparanase (Homo sapiens) (UniProt Q9Y251).
T1 sequence (whole entry): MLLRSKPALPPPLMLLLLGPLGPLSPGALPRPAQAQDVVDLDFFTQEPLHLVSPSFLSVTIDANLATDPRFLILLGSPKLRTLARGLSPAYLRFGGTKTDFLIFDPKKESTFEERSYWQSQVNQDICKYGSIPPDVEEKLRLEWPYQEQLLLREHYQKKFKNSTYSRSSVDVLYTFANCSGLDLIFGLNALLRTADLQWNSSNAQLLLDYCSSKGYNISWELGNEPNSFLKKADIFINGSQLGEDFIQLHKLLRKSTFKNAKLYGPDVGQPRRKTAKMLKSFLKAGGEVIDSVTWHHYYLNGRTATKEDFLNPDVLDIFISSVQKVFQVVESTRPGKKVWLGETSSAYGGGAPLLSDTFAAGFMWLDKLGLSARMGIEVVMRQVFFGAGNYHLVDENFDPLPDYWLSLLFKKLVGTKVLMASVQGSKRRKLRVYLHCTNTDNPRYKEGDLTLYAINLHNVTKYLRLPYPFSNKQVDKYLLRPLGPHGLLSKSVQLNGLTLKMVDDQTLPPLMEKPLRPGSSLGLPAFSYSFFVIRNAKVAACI
In words: Inhibition of human recombinant heparanase assessed as reduction in [35S] labeled ECM degradation at 50 ug/ml incubated for 5 hrs relative to control. Put shortly: (§1)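 [35S]sulfate-labeled ECM on 35 mm dishes incubated 5 h at 37 °C with recombinant human heparanase (0.5 ng/ml), with or without inhibitor, in 1 ml containing 50 mM NaCl, 1 mM DTT, 1 mM CaCl2, 10 mM phosphate-citrate pH 6.0. Released material gel-filtered on Sepharose 6B, eluted with PBS; 0.2 ml fractions counted for radioactivity.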

In test [2] the target is T1, Heparanase (Homo sapiens). Description: Inhibition of human recombinant heparanase assessed as reduction in [35S] labeled ECM degradation at 10 ug/ml incubated for 5 hrs relative to control. The method, boiled down:
as §1

Test [3] deals with T2, Heparanase (Homo sapiens, UniProt Q9Y251).
T2 sequence (Q9Y251 whole entry): T1 sequence (whole entry)
Description: Inhibition of heparanase (unknown origin) using biotin-heparan sulfate-Eu cryptate as substrate preincubated for 10 mins followed by substrate addition and measured after 60 mins by TR-FRET assay.

Test [4] addresses Coagulation factor X (Homo sapiens, UniProt P00742). In words: Inhibition of coagulation factor 10a (unknown origin) incubated for 2 mins in presence of AT3 by chromogenic substrate based […] assay. Put shortly: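 Two-stage chromogenic anti-FXa: sample (heparin 0.002-500 nM or trisaccharide 3.9-4000 nM) with ATIII (0.04 IU), 2 min at 37 °C; FXa (0.32 μg) added, 2 min at 37 °C; chromogenic substrate added, stopped after 2 min with citric acid (20 g/L). Absorbance at 405 nm in triplicate, minus reverse-order sample blank.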

The target of test [5] is T1, Heparanase (Homo sapiens). In words: Inhibition of heparanase (unknown origin) assessed as reduction in ROS-mediated SOD1 mRNA level in mouse MIN6 cells co-incubated with heparanase-producing CHO cells at 15 uM incubated for 24 hrs by qRT-PCR analysis. Format: cell-based. Put shortly:
(§2)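 MIN6 cells grown in high-glucose DMEM/10% FBS/50 μM β-mercaptoethanol, cultured at ~50% confluency in conditioned medium from heparanase-producing or control CHO cells with PBS vehicle or inhibitor for 24 h. Total RNA extracted with Trizol; cDNA made from 500 ng RNA; transcripts measured by quantitative real-time PCR.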

Test [6] relates to MIN6. In words: Inhibition of heparanase (unknown origin) assessed as reduction in ROS production in mouse MIN6 cells co-incubated with heparanase-producing CHO cells at 15 uM incubated for 24 hrs by mitochondrial ROS probe staining based fluorescence microscopic method. Format: functional, cell-based. Put shortly: (§3)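 MIN6 mouse insulinoma cells in high-glucose DMEM, 10% FBS, 50 μM β-mercaptoethanol, seeded in 4-well slide chambers. At ~50% confluency, switched to conditioned medium from heparanase-producing or control CHO cells and given PBS vehicle or inhibitor for 24 h. Stained with mitochondrial ROS tracker (100 nM); fluorescence imaged by microscopy and extent/intensity quantified.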

In test [7] the test system is MIN6. In words: Inhibition of ROS production in mouse MIN6 cells assessed as reduction in SOD1 mRNA level at 15 uM incubated for 24 hrs by qRT-PCR analysis. The class given is functional, cell-based. The method, boiled down:
as §2
(In qPCR the cycle at which signal appears reflects the starting amount.)

Test [8] deals with T1, Heparanase (Homo sapiens). Description: Inhibition of heparanase (unknown origin) assessed as reduction in ROS-mediated ERO1alpha mRNA level in mouse MIN6 cells co-incubated with heparanase-producing CHO cells at 15 uM incubated for 24 hrs by qRT-PCR analysis. The class given is cell-based. Put shortly:
as §2

The subject of test [9] is MIN6. In words: Inhibition of ROS production in mouse MIN6 cells assessed as reduction in ERO1alpha mRNA level at 15 uM incubated for 24 hrs by qRT-PCR analysis. Format: functional, cell-based. Put shortly: as §2
For test [10], the system named is MIN6. In words: Inhibition of ROS production in mouse MIN6 cells at 15 uM incubated for 24 hrs by mitochondrial ROS probe staining based fluorescence microscopic method. The class given is functional, cell-based. Put shortly: as §3
Test [11] deals with Prothrombin (Homo sapiens, UniProt P00734). Description: Inhibition of coagulation factor 2a (unknown origin) incubated for 2 mins in presence of AT3 by chromogenic substrate based […] assay. The method, boiled down:
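Two-stage chromogenic anti-FIIa: sample (heparin 0.002-500 nM or trisaccharide 3.9-4000 nM) with ATIII (0.01 IU), 2 min at 37 °C; FIIa (1.2 nkat) added, 2 min at 37 °C; chromogenic substrate added, stopped after 2 min with citric acid (20 g/L). A405 read in triplicate; reverse-order sample blank subtracted.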

The target in test [12] is T3, Platelet factor 4 (Homo sapiens, UniProt P02776).
T3 sequence (P02776 whole entry): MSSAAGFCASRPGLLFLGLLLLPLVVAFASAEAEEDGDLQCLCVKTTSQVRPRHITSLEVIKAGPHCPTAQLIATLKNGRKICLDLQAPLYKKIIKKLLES
In words: Binding affinity to PF4 (unknown origin) by BLI assay. Put shortly:
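PF4 (100 nM) mixed with ligand (0.08-250 μM trisaccharide; heparin 0.4-400 nM); free PF4 probed against biotin-heparin (5 μg/mL, 18 kDa) loaded on streptavidin biosensors. Mass-transport conditions; response fitted to a solution-affinity equation.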

Active and inactive are the calls of the source. No cut-off for these calls is given here.

inhibition, IC50 and Kd data for 3 molecules are collected here from ChEMBL document CHEMBL4342500, “Modulating Heparanase Activity: Tuning Sulfation Pattern and Glycosidic Linkage of Oligosaccharides” (J Med Chem, 2020).

Chain of Coagulation factor X (P00742 41-179 limits assumed): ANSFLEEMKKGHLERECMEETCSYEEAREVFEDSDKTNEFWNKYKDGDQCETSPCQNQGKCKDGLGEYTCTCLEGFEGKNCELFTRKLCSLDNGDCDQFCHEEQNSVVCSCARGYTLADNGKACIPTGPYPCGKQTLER
Chain of Coagulation factor X (P00742 235-488 limits assumed): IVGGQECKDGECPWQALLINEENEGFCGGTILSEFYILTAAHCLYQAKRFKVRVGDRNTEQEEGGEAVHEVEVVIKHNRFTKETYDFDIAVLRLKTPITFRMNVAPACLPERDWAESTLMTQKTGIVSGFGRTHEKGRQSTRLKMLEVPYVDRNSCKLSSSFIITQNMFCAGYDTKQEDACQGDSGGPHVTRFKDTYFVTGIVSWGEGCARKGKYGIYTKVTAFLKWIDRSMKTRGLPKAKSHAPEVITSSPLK

With `O=C(O)[C@H]1O[C@@H](O[C@H]2[C@H](O)[C@@H](NS(=O)(=O)O)[C@@H](OCCNS(=O)(=O)O)O[C@@H]2COS(=O)(=O)O)[C@H](O)[C@@H](O)[C@@H]1O[C@H]1O[C@H](COS(=O)(=O)O)[C@@H](O)[C@H](O)[C@H]1NS(=O)(=O)O`, the results for the inhibition in test [1] and in [2] were 100% and 50%, respectively. For the same molecule, the figures for the half-inhibitory concentration (IC50) in [3], in test [4] and in [11] were 393 nM, more than 2000 nM and more than 2000 nM, respectively. The inhibition result in test [5], in test [6], in [7], in test [8], in test [9] and in test [10] was “Active” throughout. The molecule also displayed an equilibrium dissociation constant (Kd) in [12] of 16000 nM.

In turn, `O=C(O)[C@H]1O[C@@H](O[C@H]2[C@H](O)[C@@H](NS(=O)(=O)O)[C@H](OCCNS(=O)(=O)O)O[C@@H]2COS(=O)(=O)O)[C@H](O)[C@@H](O)[C@@H]1O[C@H]1O[C@H](COS(=O)(=O)O)[C@@H](O)[C@H](O)[C@H]1NS(=O)(=O)O` showed a half-maximal inhibitory concentration (IC50) in test [3] of 42100 nM.

In the case of `CO[C@H]1O[C@H](COS(=O)(=O)O)[C@@H](O[C@@H]2O[C@@H](C(=O)O)[C@@H](O[C@H]3O[C@H](COS(=O)(=O)O)[C@@H](O[C@@H]4O[C@H](C(=O)O)[C@@H](O[C@H]5O[C@H](COS(=O)(=O)O)[C@@H](O)[C@H](O)[C@H]5NS(=O)(=O)O)[C@H](O)[C@H]4O)[C@H](OS(=O)(=O)O)[C@H]3NS(=O)(=O)O)[C@H](O)[C@H]2OS(=O)(=O)O)[C@H](O)[C@H]1NS(=O)(=O)O` [FONDAPARINUX], the IC50 in test [4] was determined as 11 nM.

As a reminder, the inhibition is the percentage by which the read-out fell short of the control. In general, IC50 refers to the concentration that inhibits the measured activity by half. The Kd is a measure of binding affinity in units of concentration.
